Screening data deposited in PubChem by The Scripps Research Institute Molecular Screening Center.
rCAG binder – r(CAG) repeat RNA binding. AID 651821. inhibition, % at 3 µM. 370,000 tested, 1.3% active. TO-PRO-1 dye displacement fluorescence;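 active means inhibition above the plate cutoff, the mean of all test compounds on that plate plus 3 SD, cut at about 35% in these data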;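 further: 0% = DMSO alone and 100% = 100 µM mitoxantrone as full dye displacement; higher means more dye released from RNA so lower well fluorescence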
ABHD4 inh – ABHD4 (mouse) inhibition, primary FP screen | purified mABHD4, FP-Rh probe fluorescence polarization | inhibition, % at 8.92 µM | 370,000 tested, 0.54% active;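 active means inhibition exceeding the mean over every tested compound plus 3 SD, cut at about 30% in these data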;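 further: 0% = plate median of compound wells and 100% = S159A mutant with DMSO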
Target sequence (Q8VD66 whole entry, looked up): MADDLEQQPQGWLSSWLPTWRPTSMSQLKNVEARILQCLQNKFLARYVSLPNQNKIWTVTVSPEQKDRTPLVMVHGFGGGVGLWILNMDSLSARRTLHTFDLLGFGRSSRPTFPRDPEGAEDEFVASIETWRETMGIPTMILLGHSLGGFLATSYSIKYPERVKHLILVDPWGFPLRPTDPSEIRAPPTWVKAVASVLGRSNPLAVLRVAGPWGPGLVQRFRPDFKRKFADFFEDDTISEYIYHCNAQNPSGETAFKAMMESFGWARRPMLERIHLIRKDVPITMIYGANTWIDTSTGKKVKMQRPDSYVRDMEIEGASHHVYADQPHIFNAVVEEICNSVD
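Doses – 8.92 µM, single dose · Material – wild-type mouse ABHD4 protein · Replication – single well per compound (singlicate) · Measure – percent inhibition of probe binding, normalized to plate controls · Schedule – 45 min compound pre-incubation plus 60 min probe step, 25 °C · Detection – fluorescence polarization with parallel and perpendicular emission, 525/598 nm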
SIAE primary – inhibitors of human sialic acid acetylesterase SIAE | SIAE FP-Rh probe binding, fluorescence polarization | inhibition, % at 9.66 µM | 370,000 tested, 0.69% active | Q9HAT2;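 active means inhibition above a cutoff: mean of compounds within the control limits plus 3 SD of those, cut at about 17% in these data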;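 further: 0% = plate median of compound wells and 100% = probe without SIAE protein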
PRMT1 inh – PRMT1 (human) inhibition, primary screen; Q99873; recombinant PRMT1, activity-based probe fluorescence polarization; inhibition, % at 2.79 µM; 370,000 tested, 1.3% active; AID 652257;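 active means inhibition above about 21% made by adding two undisclosed values, limit read from the data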
Target sequence (Q99873 whole entry, looked up): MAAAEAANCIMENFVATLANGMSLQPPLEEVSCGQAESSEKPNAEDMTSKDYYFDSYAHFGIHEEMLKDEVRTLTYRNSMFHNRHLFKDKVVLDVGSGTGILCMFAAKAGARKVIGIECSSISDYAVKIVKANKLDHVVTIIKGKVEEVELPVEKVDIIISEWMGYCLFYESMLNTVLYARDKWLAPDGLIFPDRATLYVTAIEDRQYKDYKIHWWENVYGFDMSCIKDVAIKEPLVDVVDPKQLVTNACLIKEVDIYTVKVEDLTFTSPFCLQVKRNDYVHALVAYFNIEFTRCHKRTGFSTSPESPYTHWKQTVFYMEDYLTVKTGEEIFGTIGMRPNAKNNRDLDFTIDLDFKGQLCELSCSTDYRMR
TCR CD3 inh – human TCR-CD3 binding inhibition. TAMRA-labeled TCR probe fluorescence, biochemical. AID 651800. 360,000 tested, 0.37% active. inhibition, % at 9.4 µM;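 further: recombinant mutant TCR 2C K166C tagged with TAMRA read by polarization; 0% = receptor in buffer alone and 100% = receptor with positive control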
HTRA1 inhibitor – HTRA1 (human) protease inhibition; Q92743; 340,000 tested, 0.5% active; inhibition, % at 5.96 µM; recombinant HTRA1, FP-rhodamine activity-based probe, fluorescence polarization; in the data active means inhibition above about 36%;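 further: 0% = enzyme with DMSO and 100% = wells lacking enzyme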
HTRA1 conf – confirmation of human HTRA1 inhibitors; recombinant HTRA1, FP-rhodamine activity-based probe, fluorescence polarization; 1,600 tested, 66% active; inhibition, % at 5.96 µM; shares compounds with HTRA1 inhibitor;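 active means mean inhibition over three repeats above a set limit taken from the earlier primary screen, cut at about 37% in these data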;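 further: 0% = HTRA1 with DMSO and 100% = wells lacking HTRA1; inhibitors block probe binding so polarization drops and inhibition rises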
BSA TAMRA ctr – counter-screen for TCR-CD3 interaction inhibitors: BSA probe; TAMRA-labeled BSA probe fluorescence counterscreen; shares compounds with TCR CD3 inh; AID 652035; 1,200 tested, 10% active; inhibition, % at 9.4 µM; in the data active means inhibition above about 23%;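 further: 0% = buffer low control and 100% = reference high control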
TCR-CD3 inh conf – confirmation of human TCR-CD3 interaction inhibitors; AID 652036; inhibition, % at 9.4 µM; TAMRA-labeled TCR probe fluorescence binding assay; 1,200 tested, 48% active; shares compounds with TCR CD3 inh
rCAG bind conf – r(CAG) RNA repeat binding, confirmation | shares compounds with rCAG binder | TO-PRO-1 dye displacement fluorescence | inhibition, % at 3 µM | 4,300 tested, 70% active;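 active means inhibition above a per-plate cutoff, the mean inhibition of sample wells plus 3 SD, cut at about 35% in these data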;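 further: loss of TO-PRO-1 fluorescence as compound displaces dye from 1x1 AA loop RNA; 0% = DMSO only wells and 100% = 100 µM mitoxantrone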
DNA CAG counter – DNA CAG dye complex inhibition counter-screen; shares compounds with rCAG binder; 4,300 tested, 94% active; inhibition, % at 3 µM; d(CAG) DNA oligo TO-PRO-1 dye displacement, fluorescence;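 active means inhibition above its plate's cutoff, the mean test-well inhibition plus 3 SD, cut at about 4.8% in these data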;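 further: 0% = DNA dye mix with DMSO and 100% = 100 µM mitoxantrone; hits displace the dye from DNA and so lower well fluorescence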
PRMT1 confirm – PRMT1 (human) inhibition, FP confirmation. inhibition, % at 2.79 µM. shares compounds with PRMT1 inh. 3,300 tested, 42% active. recombinant His-PRMT1, activity-based probe fluorescence polarization;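 active means mean inhibition across replicates above the hit cutoff derived for the earlier primary screen, cut at about 22% in these data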
mABHD4 conf – confirmation of mouse ABHD4 inhibitors; purified mABHD4, FP-Rh probe fluorescence polarization; 1,800 tested, 55% active; inhibition, % at 8.92 µM; shares compounds with ABHD4 inh; AID 720658;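 active means mean inhibition across replicates above the hit cutoff set in the primary screen, cut at about 30% in these data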;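 further: 0% = wild-type ABHD4 with DMSO and 100% = catalytically dead S159A mutant with DMSO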
SIAE inh conf – human SIAE inhibition, confirmation. inhibition, % at 9.66 µM. shares compounds with SIAE primary. SIAE FP-Rh activity-based probe, fluorescence polarization. 2,300 tested, 13% active;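 active means mean inhibition of the replicates above the hit cutoff set in the primary screen, cut at about 17% in these data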;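 further: 0% = SIAE with DMSO and probe and 100% = probe without SIAE; inhibitors lower polarization as more probe stays unbound to SIAE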
Active calls of the source: *; . = not tested or not shown; + = active, no number. Shown are actives, neighbours in structure and some others; about 3.5% of the full set was active somewhere. Unless noted, no stated cut-off is given here; in the data, active means inhibition above about 19%; inactive means the rest.

SMILES	rCAG binder	ABHD4 inh	SIAE primary	PRMT1 inh	TCR CD3 inh	HTRA1 inhibitor	HTRA1 conf	mABHD4 conf	SIAE inh conf	others
COC(=O)C1OC(OC2CC[C@]3(C)C(CC[C@@]4(C)[C@@H]3CC=C3[C@@H]5CC(C)(C)CC[C@]5(C(=O)OC5OC(CO)C(O)C(O)C5O)CC[C@]34C)C2(C)C)C(O)C(O)C1O[C@H]1OCC(O)C(O)C1O (stereo partly drawn)	.	.	.	.	.	-15	.	.	.
O=C(c1ccccc1)c1ccc2nc(-c3ccco3)c(-c3ccco3)nc2c1	42*	44*	25*	34*	13	45*	191*	21	1	rCAG bind conf=70*;DNA CAG counter=36*
CC(=O)NC(c1ccc(C)cc1)c1cc(Cl)c2cccnc2c1O (stereo not drawn)	-1	21	20*	-2	-4	62*	76*	.	17
Cc1ccc(C)c(NC(=O)c2ccc(CS(=O)(=O)Cc3ccccc3C)o2)c1	2	-4	3	-1	.	.	.	.	.
COc1ccc(CCNC(=O)Cn2ncc3c2-c2cc(C)ccc2OC3)cc1	-1	0	2	2	.	.	.	.	.
CCOC(=O)[C@@]12CCC3=C1N(CCC3)C(=O)[C@H](CC(=O)N1CCSCC1)C2	2	3	4	-3	.	.	.	.	.
O=[N+]([O-])c1ccc(N/N=C/c2ccc[nH]2)cc1	15	-13	18*	6	-17	45*	57*	.	-4
Cn1c(=O)c(Nc2ccc(O)cc2)c2c3c(cccc31)C(=O)c1ccccc1-2	-43	74*	26*	105*	16	78*	86*	65*	14	PRMT1 confirm=32*
COC(=O)c1cccc(N2C(=O)C[C@](Sc3ccc(OC)cc3)(C(=O)N3CCOCC3)[C@H]2c2ccc(OC)cc2)c1	8	-16	3	0	.	.	.	.	.
Cc1ccc(S(=O)(=O)c2cc(OC(=O)c3ccco3)ccc2OC(=O)c2ccco2)cc1	8	-11	-4	4	0	12	.	.	.
COc1ccc(S[C@]2(C(=O)N3CCCC3)CC(=O)N(C(=O)/C=C/c3ccccc3)[C@@H]2c2ccc(OC)cc2)cc1	13	-10	-5	8	.	.	.	.	.
Nc1nc(Sc2ccc([N+](=O)[O-])c3nonc23)c2[nH]cnc2n1	25	46*	17*	89*	7	59*	71*	49*	0	PRMT1 confirm=84*
CC(=O)OC12CCCN(C1)/C(=C/c1cccc(N(C)C)c1)C2 (stereo not drawn)	-1	-1	-1	1	.	.	.	.	.
O=C1C(N2CCOCC2)=Cc2cccc3cccc1c23	-24	86*	49*	101*	87*	59*	39*	83*	27*	BSA TAMRA ctr=70*;TCR-CD3 inh conf=47*;PRMT1 confirm=77*
O=C1C=C(N2CCOCC2)c2cccc3cccc1c23	-28	83*	47*	102*	79*	43*	8	2	-2	BSA TAMRA ctr=7;TCR-CD3 inh conf=3;PRMT1 confirm=-2
O=C(/C(=N/N=C/c1ccc(O)c(O)c1O)c1ccccc1)c1ccccc1	61*	53*	33*	27*	13	79*	74*	47*	-5	rCAG bind conf=74*;DNA CAG counter=42*
COC(=O)[C@@H]1C[C@@]2(c3ccccc3)c3ccccc3N(S(=O)(=O)c3ccccc3)[C@H]2N1C(=O)CNC/C=C(\C)CCC=C(C)C	11	17	4	0	.	.	.	.	.
Cc1cc2c(N)cccc2nn1	-9	168*	142*	44*	+	101*	5	116*	65*
CCOC(=O)c1nn(-c2ccccc2)c(=O)c2c(N)scc12	4	6	1	17	-20	2	.	.	.
COc1ccc(NS(=O)(=O)c2ccc3c(c2)[C@H]2C=CC[C@H]2[C@@H](c2ccc(C(=O)O)cc2)N3)cc1	96*	44*	29*	38*	4	57*	53*	61*	20*	rCAG bind conf=92*;DNA CAG counter=67*;PRMT1 confirm=21*
COC(=O)[C@]12C[C@H](CC(=O)N3CCCCC3)C(=O)N(Cc3ccco3)C1=C[C@H](COCc1ccccc1)O[C@@H]2C	3	11	4	-2	.	.	.	.	.
COc1ccc2c(c1)cc(C(=O)N/N=C/c1c(O)c(C(=O)O)cc3ccccc13)n2C	91*	19	39*	2	37*	55*	39*	.	6	BSA TAMRA ctr=-17;TCR-CD3 inh conf=45*;rCAG bind conf=89*;DNA CAG counter=68*
FC(F)(F)C1=Nc2cccc3cccc(c23)N1	94*	4	56*	6	31*	39*	85*	.	4	BSA TAMRA ctr=-7;TCR-CD3 inh conf=9;rCAG bind conf=47*;DNA CAG counter=38*
CC(C)c1cc(C(C)C)c(S(=O)(=O)N2CCCC(C(=O)NCc3cccs3)C2)c(C(C)C)c1 (stereo not drawn)	5	-6	-6	1	.	.	.	.	.
Cc1cc(N)ccc1-n1c(C)ccc1C	9	147*	54*	17	152*	102*	13	.	3	BSA TAMRA ctr=6;TCR-CD3 inh conf=0
SMILES	rCAG binder	ABHD4 inh	SIAE primary	PRMT1 inh	TCR CD3 inh	HTRA1 inhibitor	HTRA1 conf	mABHD4 conf	SIAE inh conf	others
CCN(CC)Cc1c(O)ccc2c1O/C(=C\C=C\c1ccccc1)C2=O	-39	3	-5	19	8	0	.	.	.
O=C(Cn1nnc(-c2ccccc2F)n1)Nc1ccc(F)cc1F	-1	6	5	-3	.	.	.	.	.
O=S1(=O)CC2c3ccc(F)cc3CN2CN1CCc1ccccc1 (stereo not drawn)	6	-6	5	2	.	.	.	.	.
CCN1CCN(C(=O)C2CCN(S(=O)(=O)c3ccc(SC)cc3)CC2)CC1	-4	2	-3	-5	9	0	.	.	.
N#CC1=C(N)Oc2ccc3ccc(O)cc3c2C1c1ccsc1 (stereo not drawn)	-52	132*	126*	83*	70*	126*	58*	88*	63*	BSA TAMRA ctr=72*;TCR-CD3 inh conf=53*;PRMT1 confirm=16
CCC[C@H]1[C@@H](N(C)Cc2ccccc2)CC[C@@]23CCCN2C(=O)CCC[C@@H]13	.	5	4	-5	.	.	.	.	.
